Results reported in publication PMC3979326 (Science signaling, 2012).
Square brackets hold non-standard residues; d marks the D form. Ends that are not written are not given here. pY = N[C@@H](Cc1ccc(OP(=O)(O)O)cc1)C(=O)O

How the values were obtained:
[1] = system: PC3 cells (PTEN-null prostate cancer); assay: MTT proliferation, PC3 cells; type: cell-based; conditions: 30 μM peptides, 200 nM TGX221, means ± SEM of three experiments, Fig. 6A
[2] = system: Gβγ-mediated activation of Akt via PI3Kβ; assay: Gβγ-mediated Akt activation; type: cell-based; conditions: for effect on Gβγ-mediated increase in Akt phosphorylation at Thr308: 30 μM peptide, Fig. 5A, fig. S7A; for effect on Gβγ-dependent activation of Akt (need for cell entry): fig. S7C, labeled versus unlabeled peptide
How it was run: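 HEK 293 cells were grown in DMEM with 10% FBS and transfected with human p85α, myc-p110β, myc-Akt, with or without FLAG-Gβ1 and HA-Gγ2. After overnight serum starvation, cells received myristoylated peptide (30 µM final, from DMSO stock) or TGX-221 (50 nM) for 30 min before lysis. Anti-myc immunoprecipitates were blotted for Akt and pT308-Akt, and the pAkt:total Akt ratio was quantified.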

[3] = system: EGF-dependent activation of Akt (RTK-mediated activation of PI3Kβ); assay: EGF-dependent Akt activation; type: cell-based; conditions: intact cells, cell line not named; fig. S7B
[4] = system: p110β–Gβ-p85α-icSH2–Gγ-C68S fusion heterotrimer; assay: Lipid kinase activity, fusion heterotrimer; type: biochemical, human; conditions: fig. S3A
loop-swap mutant PI3Kβ = assay: Lipid kinase activity, loop-swap mutant PI3Kβ; type: biochemical, human; conditions: pY (substrate stock 900 nM); compared with wild-type; Fig. 1F, S4A, S4B
How it was run: (§1)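 Recombinant PI3Kβ from baculovirus-infected insect cells was assayed on lipid vesicles at 1 mg/ml final (5% PIP2, 20% PS, 45% PE, 15% DOPC, 10% cholesterol, 5% sphingomyelin, by weight). Threefold enzyme stocks were 75 nM in Hepes pH 7.5, MgCl2, EDTA. Threefold substrate stocks carried 900 nM RTK-pY and/or 1.5 µM Gβ1γ2. The read-out was 32P-PIP3 captured on nitrocellulose, washed in 1 M NaCl/1% phosphoric acid.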

532KK-DD mutant PI3Kβ = assay: Lipid kinase activity, 532KK-DD mutant PI3Kβ; type: biochemical, human; conditions: pY (substrate stock 900 nM); compared with wild-type; Fig. 1F, S4A, S4B
How it was run: as §1

p110β = conditions: ref [7]; cited from earlier work
[5] = system: p110β with p85-i or p85-ic; assay: Activity of p110β with p85 truncation constructs; type: biochemical; conditions: p85-i (iSH2 only) or p85-ic (iSH2-cSH2); fig. S9
wild-type PI3Kβ = assay: Lipid kinase activity, wild-type PI3Kβ from insect cells; type: biochemical, human; conditions: no pY; Fig. 1F
How it was run: as §1

[6] = system: 532KK-DD mutant PI3Kβ in HEK 293E cells; assay: Gβγ-mediated Akt activation, 532KK-DD mutant PI3Kβ; type: cell-based, human; conditions: myc-Akt, Western blot, Fig. 2A
How it was run: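 HEK 293E cells were transfected with human p85α, mutant myc-p110β and myc-Akt, with or without FLAG-Gβ1 and HA-Gγ2, then serum-starved overnight. After anti-myc immunoprecipitation, pT308-Akt and total Akt were blotted and quantified by densitometry or infrared imaging. The pAkt:total Akt ratio is expressed as percent of basal.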

p101–p110γ dimer = assay: Gβγ-dependent activation of class IB PI3K; conditions: fig. S8A
[7] = system: NIH3T3 cells expressing p110β and p85α; assay: Boyden chamber migration, PI3Kβ-expressing NIH3T3 cells; type: cell-based
[8] = system: NIH3T3 cells transfected with p110β and p85α (PI3Kβ-dependent transformation); assay: Soft agar colony formation, PI3Kβ-transfected NIH3T3 cells; type: cell-based
adenylyl cyclase 2 = assay: Adenylyl cyclase assay, synergistic activation by Gβγ and Gαs; type: biochemical; conditions: 30 μM; 20 nM each Gαs and Gβγ; Sf9 membranes; 10 min at 30°C; fig. S8B
[9] = system: PC3 cells co-cultured with macrophages; assay: Collagen invasion assay, macrophage-dependent PC3 invasion; type: cell-based; conditions: collagen I gel, 24 hours, confocal microscopy; two experiments; Fig. 6D
How it was run: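 BAC-1.2F5 macrophages and PC-3 cells were vitally labelled with red and green CellTracker dyes and co-cultured at 2.5:1. After attachment, cells were overlaid with collagen I gel and incubated 24 h with or without test peptide. Invasion into the 3D gel was quantified by laser scanning confocal detection of dye fluorescence.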

[10] = system: NIH3T3 cells transfected with plasmid encoding PI3Kβ; assay: Proliferation of PI3Kβ-transfected NIH3T3 cells; type: cell-based; conditions: fig. S7D
p110β protein = assay: Abundance of p110β protein in cells; type: cell-based; conditions: Fig. 5, C and D
[11] = system: LPA-stimulated Akt phosphorylation in NIH3T3 cells; assay: LPA-stimulated Akt activation; type: cell-based; conditions: 30 μM peptide, 10 nM LPA for 5 min, Western blot, Fig. 5B
[12] = system: NIH3T3 cells transfected with p110β and p85α; assay: Focus formation assay, PI3Kβ-transfected NIH3T3 cells; type: cell-based; conditions: 30 μM peptide; two weeks; crystal violet; Fig. 5D
How it was run: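 NIH 3T3 cells were plated at 2×10^5 cells/well and transfected with myc-p110β and p85α plasmids. Cells were grown two weeks with medium changed every two days, with myristoylated peptide at 30 µM in the medium throughout. Cells were then fixed and stained with crystal violet, and foci were counted per well.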

p110β–Rab5 binding = assay: Rab5 pulldown assay; conditions: GST-Rab5 pulldown; fig. S8, E and F
How it was run: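 HEK 293T cells were transfected with wild-type or mutant myc-p110β plus p85α. Lysates were incubated with GTPγS-Rab5 or GST beads, washed, and bound proteins blotted.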

PC3 cells = assay: Boyden chamber chemotaxis, PC3 cells; type: cell-based; conditions: 10% FBS, 20 μM (Fig. 6C legend), three experiments
How it was run: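 PC-3 cells (5×10^4) were seeded on inserts with 8.0 µm pores. The upper chamber held serum-free medium with DMSO or myristoylated test peptide. The lower chamber held medium with 10% FBS plus DMSO or peptide.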

PLC-β = assay: Gβγ-mediated PLC-β activation in cells; type: cell-based; conditions: COS-7 cells, 30 μM, 30 min before LiCl; [3H]inositol phosphates; fig. S8C
How it was run: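 COS-7 cells were transiently transfected with or without Gβγ plasmids. Reactions were stopped with ice-cold 50 mM formic acid and neutralised with 150 mM NH4OH after lysis. [3H]inositol phosphates were isolated on Dowex columns and quantified.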

[13] = system: NIH3T3 cells transfected with 12V-Ras; assay: Soft agar colony formation, oncogenic Ras; type: cell-based; conditions: Fig. 5E
How it was run: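 Transfected NIH 3T3 cells were grown in DMEM with 10% calf serum. Two days after transfection, 2,500 cells/well were plated in 0.3% top agar over 0.6% bottom agar. Myristoylated peptide was present at 30 µM in both gels and the medium. Colonies were counted 3 weeks later.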

PLCβ3 = assay: In vitro Gβγ-mediated activation of PLCβ; type: biochemical; conditions: PLCβ3 1 nM, 10 min at 30°C, [3H]PIP2; fig. S8D
How it was run: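 Reactions used recombinant PLCβ3 with a range of peptide concentrations, with or without 200 nM Gαq and with or without Gβγ. Buffer was 20 mM Hepes pH 7.2, 70 mM KCl, 3 mM EGTA, 10 mM NaF, 20 µM AlCl3, 5 mM MgCl2. Substrate was 33 µM PIP2/333 µM PE with [3H]PIP2, free Ca2+ 200 nM. Reactions were stopped with 10% TCA plus BSA, and supernatant counted by scintillation.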

p101–p110γ dimer (PI3Kγ) = assay: Lipid kinase activity, immunopurified p101–p110γ, Gβγ-stimulated; type: biochemical; conditions: 1 μM p110β-peptide or QEHA, 10 μM SIGK; 200 nM Gβγ; lipid kinase assay
How it was run: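 Peptides were prepared in 20 mM Tris-HCl pH 7.4, 10 mM NaCl: test peptide 1 µM, scrambled 1 µM, SIGK 10 µM, QEHA 1 µM. Each was preincubated with 200 nM recombinant lipidated Gβγ for 30 min on ice, then with lipid vesicles 10 min on ice. Immunopurified PI3Kγ was added for 10 min before the kinase assay. Data are means ± SEM of triplicates, representative of two to three experiments.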

Cc1cc(C(C)Nc2ccccc2)c2nc(N3CCOCC3)cc(=O)n2c1 (stereo not drawn) [TGX221, reference compound]
effect on PC3 cell proliferation [1]: unaffected
effect on Gβγ-dependent Akt activation (TGX-221) ([2]; HEK 293E cells with p110β, p85α, myc-Akt, Gβ1γ2, TGX-221 50 nM, 30 min, fig. S5A): specifically inhibited
effect on EGF-dependent activation of Akt [3]: substantial inhibitory effect

ESDGG[pY]MDMSKDESID[pY]VPMLDMKGDIKYADIE
stimulation of fusion heterotrimer [4]: could be stimulated
activation of mutant PI3Kβ by pY (loop-swap) (loop-swap mutant PI3Kβ): activated to a similar extent
activation of mutant PI3Kβ by pY (532KK-DD) (532KK-DD mutant PI3Kβ): activated to a similar extent

Gβγ: Recombinant human Gβ1, N-terminally hexahistidine-tagged bovine wild-type Gγ2
stimulation of fusion heterotrimer [4]: could be stimulated
stimulation of p110β in the absence of p85 (p110β): stimulates p110β
stimulation of p110β associated with p85-i or p85-ic [5]: stimulates p110β
pT308-Akt in presence of exogenous Gβγ, wild-type PI3Kβ ([2]; HEK 293E cells, wild-type PI3Kβ, myc-Akt, Western blot, Fig. 2A): marked increase
PI3Kβ activation by Gβγ in the absence of pY (wild-type PI3Kβ): activated PI3Kβ in the absence of pY
Akt activation in presence of exogenous Gβγ, 532KK-DD mutant [6]: complete loss of Akt activation

KAAEIASSDSANVSSRGGKKFLPV [myristoylated p110β-peptide]
effect on Gβγ-dependent activation of class IB PI3K (p101–p110γ) (p101–p110γ dimer): no effect
effect on enhanced migration of PI3Kβ-transfected NIH3T3 cells ([7]; Boyden chamber towards 10% FBS, 24 hours, 30 μM, Fig. 5F): blocked the enhanced migration
effect on PI3Kβ-dependent transformation, soft agar colony formation ([8]; 30 μM peptide in gels and media, colonies counted after 3 weeks, Fig. 5C): inhibited
effect on synergistic activation of adenylyl cyclase by Gβγ and Gαs (adenylyl cyclase 2): no effect
effect on macrophage-dependent PC3 cell invasion [9]: blocked
effect on proliferation of PI3Kβ-transfected NIH3T3 cells [10]: neither the myristoylated peptide nor pertussis toxin inhibited the proliferation
effect on PC3 cell proliferation [1]: proliferation was inhibited
effect on abundance of p110β protein (p110β protein): did not reduce the abundance of p110β protein
effect on LPA-stimulated increase in Akt phosphorylation at Thr308 [11]: completely inhibited
effect on PI3Kβ-dependent transformation, focus formation [12]: inhibited
effect on binding of p110β to Rab5 (p110β–Rab5 binding): no effect
effect on Gβγ-mediated increase in Akt phosphorylation at Thr308 ([2]; 30 min, Western blot): completely inhibited
effect on Gβγ-dependent activation of Akt (need for cell entry) ([2]; listed as myristoylated): inhibited Gβγ-dependent activation of Akt
effect on chemotaxis of PC3 cells toward serum (PC3 cells): inhibited the chemotaxis
effect on Gβγ-mediated activation of PLC-β in cells (PLC-β): no effect
effect on EGF-dependent activation of Akt [3]: no effect
effect on cellular transformation by oncogenic Ras [13]: no effect

KAAEIASSDSANVSSRGGKKFLPV [p110β-peptide]
effect on Gβγ-mediated activation of PLC-β in vitro (PLCβ3): no effect
effect on Gβγ-mediated activation of p101–p110γ dimers (p101–p110γ dimer (PI3Kγ)): no effect on Gβγ-mediated activation of p101–p110γ dimers
effect on Gβγ-dependent activation of Akt (need for cell entry) ([2]; listed as unlabeled peptide): no such effect

NGAEKVGSADSKSIAFVSLKARSP [myristoylated scrambled peptide, reference compound]
effect on PC3 cell proliferation [1]: unaffected
effect on LPA-stimulated increase in Akt phosphorylation at Thr308 [11]: minimal effects
effect on PI3Kβ-dependent transformation, focus formation [12]: but not the myristoylated scrambled peptide, inhibited
effect on Gβγ-mediated increase in Akt phosphorylation at Thr308 ([2]; 30 min, Western blot): minimal effects

QEHAQEPERQYMHIGTMVEFAYALVGK
effect on Gβγ-mediated activation of p101–p110γ dimers (p101–p110γ dimer (PI3Kγ)): inhibited

SIGKAFKILGYPDYD
effect on Gβγ-mediated activation of p101–p110γ dimers (p101–p110γ dimer (PI3Kγ)): inhibited

pertussis toxin [reference compound]
effect on wild-type p110β-enhanced migration ([7]; pertussis toxin, fig. S6, B and C): inhibited
effect on wild-type p110β-enhanced transformation ([8]; pertussis toxin, NIH3T3 cells, fig. S6, B and C): inhibited
effect on proliferation of PI3Kβ-transfected NIH3T3 cells [10]: neither the myristoylated peptide nor pertussis toxin inhibited the proliferation
effect on PC3 cell proliferation [1]: proliferation was inhibited
